Assay results published in ChEMBL document CHEMBL4014350, “Alkoxyurea-Based Histone Deacetylase Inhibitors Increase Cisplatin Potency in Chemoresistant Cancer Cell Lines” (J Med Chem, 2017).
The source made the active and inactive calls. The calls are words filed in the database; no cut-off is given here.

How the values were obtained:
CAL-27 [1] = experiment: Potentiation of cisplatin-induced cytotoxicity against human CAL27 cells assessed as fold reduction in cisplatin IC50 at 1 uM preincubated for 48 hrs followed by cisplatin treatment measured after 72 hrs by MTT assay relative to cisplatin alone; format: functional
Summary of the method: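 Cells were preincubated 48 h with HDAC inhibitor, then cisplatin was added over a concentration range for 72 h, with MTT read-out. Shift factor is cisplatin-alone IC50 divided by combination IC50. Data are mean ± SEM of pooled data from at least three independent experiments, each in triplicate. Significance was by t test (p < 0.05).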

CAL-27 [2] = experiment: Potentiation of 0.316 uM cisplatin-induced cytotoxicity against human CAL27 cells assessed as decrease in cell viability by measuring combination index at 1000 uM preincubated for 48 hrs followed by cisplatin treatment measured after 72 hrs by MTT assay; format: functional; conditions: in the assay text read “at 1000 nM” for “at 1000 uM”
Summary of the method: (§1)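 Cal27 and cisplatin-resistant Cal27CisR cells were preincubated with the HDAC inhibitor for 48 h, then given cisplatin in combination. Viability was read by MTT after 72 h. The combination index was computed by the Chou–Talalay method: CI > 1 is antagonism, CI = 1 is additive, and CI < 0.9 is synergism. Points with fraction affected below 0.20 were flagged.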

CAL-27 [3] = experiment: Potentiation of 0.316 uM cisplatin-induced cytotoxicity against human CAL27 cells assessed as decrease in cell viability measuring combination index at 2000 uM preincubated for 48 hrs followed by cisplatin treatment measured after 72 hrs by MTT assay; format: functional; conditions: in the assay text read “at 2000 nM” for “at 2000 uM”; summary of the method: as §1
CAL-27 [4] = experiment: Potentiation of 0.5 uM cisplatin-induced cytotoxicity against human CAL27 cells assessed as decrease in cell viability by measuring combination index at 900 uM preincubated for 48 hrs followed by cisplatin treatment measured after 72 hrs by MTT assay; format: functional; summary of the method: as §1
CAL-27 [5] = experiment: Potentiation of 1 uM cisplatin-induced cytotoxicity against human CAL27 cells assessed as decrease in cell viability by measuring combination index at 1000 uM preincubated for 48 hrs followed by cisplatin treatment measured after 72 hrs by MTT assay; format: functional; conditions: in the assay text read “at 1000 nM” for “at 1000 uM”; summary of the method: as §1
CAL-27 [6] = experiment: Potentiation of 2 uM cisplatin-induced cytotoxicity against human CAL27 cells assessed as decrease in cell viability by measuring combination index at 900 uM preincubated for 48 hrs followed by cisplatin treatment measured after 72 hrs by MTT assay; format: functional; conditions: in the assay text read “at 900 nM” for “at 900 uM”
Summary of the method: (§2)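 HDAC inhibitor was added 48 h before cisplatin, then cells were exposed to cisplatin for 72 h and viability was read by MTT assay. Combination index was computed by the Chou–Talalay method: CI > 1 is antagonism, CI = 1 additive, CI < 0.9 synergism. Points with fraction affected below 0.20 were flagged.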

CAL-27 [7] = experiment: Potentiation of 5 uM cisplatin-induced cytotoxicity against human CAL27 cells assessed as decrease in cell viability by measuring combination index at 1500 uM preincubated for 48 hrs followed by cisplatin treatment measured after 72 hrs by MTT assay; format: functional; conditions: in the assay text read “at 1500 nM” for “at 1500 uM”; summary of the method: as §2
[8] = molecular target: T1, Histone deacetylase 1/6 (Homo sapiens) (UniProt Q13547+Q9UBN7); experiment: Inhibition of HDAC1/HDAC6 in human Cal27CisR cells assessed as potentiation of 1 uM cisplatin-induced cytotoxicity by measuring combination index at 2000 uM preincubated for 48 hrs followed by cisplatin treatment measured after 72 hrs by MTT assay; format: cell-based
T1 sequence (Q13547 whole entry, looked up): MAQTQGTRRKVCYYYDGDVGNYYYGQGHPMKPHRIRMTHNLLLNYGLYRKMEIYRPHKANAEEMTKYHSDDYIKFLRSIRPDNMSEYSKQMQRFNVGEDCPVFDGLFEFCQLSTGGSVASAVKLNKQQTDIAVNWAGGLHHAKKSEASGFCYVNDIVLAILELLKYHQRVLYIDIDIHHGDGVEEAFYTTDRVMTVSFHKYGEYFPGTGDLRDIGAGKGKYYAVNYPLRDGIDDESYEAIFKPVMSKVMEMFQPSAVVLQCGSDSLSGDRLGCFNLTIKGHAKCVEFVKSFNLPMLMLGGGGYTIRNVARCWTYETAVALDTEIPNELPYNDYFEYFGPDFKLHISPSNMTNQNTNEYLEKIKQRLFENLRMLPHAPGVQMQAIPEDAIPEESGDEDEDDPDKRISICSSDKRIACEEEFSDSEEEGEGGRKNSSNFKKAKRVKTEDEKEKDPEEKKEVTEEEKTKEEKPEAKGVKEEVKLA
T1 sequence (Q9UBN7 whole entry, looked up): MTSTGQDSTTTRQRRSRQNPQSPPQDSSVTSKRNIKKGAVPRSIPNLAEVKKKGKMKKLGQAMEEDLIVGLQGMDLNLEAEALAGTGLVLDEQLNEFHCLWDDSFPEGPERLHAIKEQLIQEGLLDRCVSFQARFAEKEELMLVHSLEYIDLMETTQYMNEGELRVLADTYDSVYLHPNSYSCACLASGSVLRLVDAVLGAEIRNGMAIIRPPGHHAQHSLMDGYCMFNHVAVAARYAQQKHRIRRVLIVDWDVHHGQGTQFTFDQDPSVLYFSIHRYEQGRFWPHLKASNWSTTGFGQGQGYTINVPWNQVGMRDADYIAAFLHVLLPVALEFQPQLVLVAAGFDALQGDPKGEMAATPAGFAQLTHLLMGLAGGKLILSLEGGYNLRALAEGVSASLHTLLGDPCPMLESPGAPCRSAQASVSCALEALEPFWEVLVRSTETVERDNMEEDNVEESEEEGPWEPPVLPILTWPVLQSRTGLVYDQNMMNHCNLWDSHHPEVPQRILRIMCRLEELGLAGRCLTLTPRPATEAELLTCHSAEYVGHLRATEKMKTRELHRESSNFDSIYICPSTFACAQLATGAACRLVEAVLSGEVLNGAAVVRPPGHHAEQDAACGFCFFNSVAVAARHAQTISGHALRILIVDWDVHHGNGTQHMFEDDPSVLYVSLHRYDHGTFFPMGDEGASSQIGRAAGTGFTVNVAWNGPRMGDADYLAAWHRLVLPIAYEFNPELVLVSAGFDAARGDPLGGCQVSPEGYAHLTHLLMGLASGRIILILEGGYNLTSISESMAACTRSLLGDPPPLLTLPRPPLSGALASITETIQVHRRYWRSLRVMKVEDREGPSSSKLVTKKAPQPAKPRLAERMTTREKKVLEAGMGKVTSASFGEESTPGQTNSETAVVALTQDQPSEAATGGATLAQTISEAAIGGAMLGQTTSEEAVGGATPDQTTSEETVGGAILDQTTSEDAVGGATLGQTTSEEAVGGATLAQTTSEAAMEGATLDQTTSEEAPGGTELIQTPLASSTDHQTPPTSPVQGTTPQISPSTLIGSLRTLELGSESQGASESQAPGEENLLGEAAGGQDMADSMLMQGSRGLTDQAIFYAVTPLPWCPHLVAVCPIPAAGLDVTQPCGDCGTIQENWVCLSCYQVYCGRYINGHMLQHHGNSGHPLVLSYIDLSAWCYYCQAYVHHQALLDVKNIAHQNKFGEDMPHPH
Summary of the method: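 Cal27CisR cells preincubated 48 h with the HDAC inhibitor, then exposed to cisplatin for 72 h. Viability read by MTT. Combination index calculated by the Chou–Talalay method: CI > 1 antagonism, CI = 1 additive, CI < 0.9 synergism. Points with fraction affected below 0.20 are flagged. Values are the mean of three experiments.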

CAL-27 [9] = experiment: Potentiation of cisplatin-induced apoptosis in human CAL27 cells at 1 uM preincubated for 48 hrs followed by cisplatin treatment for 6 hrs measured after 24 hrs by propidium iodide dye-based flow cytometry; format: functional, cell-based
[10] = molecular target: T1, Histone deacetylase 1/6 (Homo sapiens); experiment: Inhibition of HDAC1/HDAC6 in human Cal27CisR cells assessed as potentiation of cisplatin-induced apoptosis at 1 uM preincubated for 48 hrs followed by cisplatin treatment for 6 hrs measured after 24 hrs by propidium iodide dye-based flow cytometry (reference value: 20.3%); format: cell-based; set-up: scale not given: the % may be the effect or the level left
CAL-27 [11] = experiment: Induction of apoptosis in human CAL27 cells at 0.5 uM for 48 hrs by propidium iodide dye-based flow cytometry; format: functional, cell-based
Cal27CisR = experiment: Induction of apoptosis in human Cal27CisR cells at 0.5 uM for 48 hrs by propidium iodide dye-based flow cytometry; format: functional, cell-based
[12] = molecular target: T1, Histone deacetylase 1/6 (Homo sapiens); experiment: Inhibition of HDAC1/HDAC6 in human Cal27CisR cells assessed as potentiation of 10 uM cisplatin-induced cytotoxicity by measuring combination index at 1000 nM preincubated for 48 hrs followed by cisplatin treatment measured after 72 hrs by MTT assay
[13] = molecular target: T1, Histone deacetylase 1/6 (Homo sapiens); experiment: Inhibition of HDAC1/HDAC6 in human Cal27CisR cells assessed as potentiation of 10 uM cisplatin-induced cytotoxicity by measuring combination index at 2000 nM preincubated for 48 hrs followed by cisplatin treatment measured after 72 hrs by MTT assay
[14] = molecular target: T1, Histone deacetylase 1/6 (Homo sapiens); experiment: Inhibition of HDAC1/HDAC6 in human Cal27CisR cells assessed as potentiation of 20 uM cisplatin-induced cytotoxicity by measuring combination index at 1500 nM preincubated for 48 hrs followed by cisplatin treatment measured after 72 hrs by MTT assay
[15] = molecular target: T1, Histone deacetylase 1/6 (Homo sapiens); experiment: Inhibition of HDAC1/HDAC6 in human Cal27CisR cells assessed as potentiation of 3.16 uM cisplatin-induced cytotoxicity by measuring combination index at 900 nM preincubated for 48 hrs followed by cisplatin treatment measured after 72 hrs by MTT assay
[16] = molecular target: T1, Histone deacetylase 1/6 (Homo sapiens); experiment: Inhibition of HDAC1/HDAC6 in human Cal27CisR cells assessed as potentiation of 3.16 uM cisplatin-induced cytotoxicity by measuring combination index at 1500 nM preincubated for 48 hrs followed by cisplatin treatment measured after 72 hrs by MTT assay
[17] = molecular target: T1, Histone deacetylase 1/6 (Homo sapiens); experiment: Inhibition of HDAC1/HDAC6 in human Cal27CisR cells assessed as potentiation of 3.16 uM cisplatin-induced cytotoxicity by measuring combination index at 2000 nM preincubated for 48 hrs followed by cisplatin treatment measured after 72 hrs by MTT assay
CAL-27 [18] = experiment: Potentiation of cisplatin-induced apoptosis in human CAL27 cells at 0.5 uM preincubated for 48 hrs followed by cisplatin treatment for 6 hrs measured after 24 hrs by propidium iodide dye-based flow cytometry; format: functional, cell-based

Activity [10] [%]	Structure (SMILES)	fold change (FC) (CAL-27 [1])	CI (CAL-27 [2])	CI (CAL-27 [3])	CI (CAL-27 [4])	CI (CAL-27 [5])	CI (CAL-27 [6])	CI (CAL-27 [7])	CI [8]	Activity (CAL-27 [9])	Activity (CAL-27 [11])	Activity (Cal27CisR)	CI [12]	CI [13]	CI [14]	CI [15]	CI [16]	CI [17]	Activity (CAL-27 [18])
56.3	COc1cc(NC(=O)NOCCCCCC(=O)NO)c2ncccc2c1	7.1	0.77	0.92	0.6	0.5	0.4	0.55	0.82	Active	inactive	inactive	0.49	0.65	0.62	0.79	0.52	0.6	–
–	COc1cc(NC(=O)NOCCCCCC(=O)NO)c2nccc(C)c2c1	–	–	–	–	–	–	–	–	–	–	–	–	–	–	–	–	–	Active
